Bioassay records (PubChem)
Autophagy HCS = autophagy modulators in MEF cells, primary screen, imaging, high-content, MEF GFP-LC3 | MEF GFP-LC3 puncta imaging; test concentration mostly 10 µM | calls only at 10 µM (by protocol) | 190,000 tested, 0.98% active;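 active = percentage of spot-positive cells more than 3 SD above its plate mean, without a fluorescence outlier flag or 80% toxicity; inconclusive = no clear call, values can overlap the other calls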
Insulin prom inh = inhibitors of insulin promoter-driven GFP, primary screen, imaging, TRM-6 cells (human fetal islet line), eGFP reporter, cell count | reporter expression induced with tamoxifen | inhibition, % at 2 µM | 130,000 tested, 0.9% active | AID 1273, 2008;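 active = inhibition above the mean plus 3 SD, with well images judged a real hit on visual review, cut at about 60% in these data, passing the limit was not always enough; inconclusive = inhibition over the cutoff but images rejected on review; inactive = inhibition not above the cutoff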
Ins promoter up = insulin promoter activators in MIN6 cells, imaging, high-content screening, mouse beta cells. MIN6 insulin promoter-GFP reporter; active compounds read high. z-score at 5 µM. 190,000 tested, 0.3% active. AID 1625, 2009;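 active = z-score above 3 at 5 µM with at least 500 cells counted in the well; inconclusive = wells under 500 cells, flagged as cytotoxic or low count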
Dynein transport = inhibitors of GR-EGFP nuclear translocation, primary screen, dynein cargo transport inhibitor project, imaging, high-content, 3617.4 mouse cells; test concentration mostly 20 µM; stimulated with dexamethasone, 1 µM; active compounds read low; z-score, hits read low; 220,000 tested, 0.47% active; AID 1381, 2008;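 active = plate z-score of nuclear minus cytoplasmic receptor signal below a set negative limit, without overly bright fluorescence or cell loss, cut at about -3.5 in these data, passing the limit was not always enough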;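 note: z-score of nuclear minus cytoplasmic ring GR-EGFP intensity difference per well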
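Also added: dexamethasone, 1.0 µM final. Medium: tet-free, stripped-serum medium. Detection: fixed, Hoechst-stained cells imaged at 10x for EGFP. Read-out: nuclear-to-cytoplasmic GR-EGFP distribution per well. Times: induction 48 h, compound 1 h, agonist 30 min.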
Numbers stand for hits; 0 = inactive; ? = inconclusive; - = not tested or not shown; + = active, no number. In the library only some 2% were active in any assay of this set; here they are far more common.

SMILES	Autophagy HCS	Insulin prom inh	Ins promoter up	Dynein transport
Cc1cc(C(F)(F)F)c(C#N)c(SCC(=O)Nc2nc3ccccc3s2)n1	+	-	0	0
O=C(NCCN1CCCC1)c1ccc(Cl)cc1	0	-	0	0
N#Cc1c(C(F)(F)F)cc(-c2ccccc2)nc1SCC(=O)Nc1sc2c(c1C#N)CCC2	+	0	0	0
CCN(CC)S(=O)(=O)c1ccc(C(=O)Nc2cc3oc4ccccc4c3cc2OC)cc1	+	0	0	0
Cc1nnc(NC(=O)c2oc3cc(C)c(C)cc3c2C)s1	+	-	0	0
COc1cc2c3nnc(-c4ccc(F)cc4)c-3cn(Cc3ccc(F)cc3)c2cc1OC	+	-	-	0
Cc1ccc(Nc2nc(N)nc(CN3CCN(Cc4ccc5c(c4)OCO5)CC3)n2)cc1Cl	+	-	0	0
COC(=O)c1ccccc1NC(=O)Cn1c(-c2nonc2N)nc2ccccc21	+	0	0	0
Cc1cc(C)c(NC(=O)COc2ccccc2C(=O)Nc2ccc3c(c2)oc2ccccc23)c(C)c1	+	0	0	0
CC1CCC/C=C/C(=O)c2c(O)cc(O)cc2CC(=O)O1 (stereo not drawn)	-	-	?	-4.5
O=C(Nc1cccc(S(=O)(=O)Nc2ccc(Cl)cc2)c1)c1ccc[n+]([O-])c1	-	-	0	0
COC(=O)c1ccc(/C=N/Nc2nc3ccccc3[nH]2)cc1	0	-	0	0
O=C(c1ccco1)N1CCN(C(=O)c2nn3cccnc3c2Cl)CC1	0	0	-	0
ClCC1NCC(c2ccccc2Cl)c2c1[nH]c1ccccc21 (stereo not drawn)	0	0	0	0
CCC(C(=O)OCC(=O)Nc1cccc(OC)c1)c1ccccc1 (stereo not drawn)	0	73	0	0
O=C(Nc1cccc(NC(=O)c2cccs2)c1)c1ccc2c(c1)OCCO2	0	0	0	0
CCOc1ccc(OCCn2ccnc2)cc1	0	0	0	0
CC(C(=O)Nc1cc([N+](=O)[O-])ccc1Cl)N1CCN(c2ccc(O)cc2)CC1 (stereo not drawn)	0	72	0	0
Cc1ccc(C)c(NC(=O)C(C)CC2COCCO2)c1 (stereo not drawn)	0	-	3.5	0
CCn1nnc(NC(=O)COc2ccc([N+](=O)[O-])cc2)n1	-	-	0	0
Cc1ccc(NC(=S)N(CCC(C)C)C(C)c2ccncc2)c(Cl)c1 (stereo not drawn)	-	-	0	0
O=C(NCc1ccco1)c1cc([N+](=O)[O-])cc([N+](=O)[O-])c1	0	66.7	0	0
COc1ccc(-c2nc3ccccc3[nH]2)cc1	0	94	0	0
COc1ccccc1CC(=O)Nc1ccc2c(c1)C(=O)NC2=O	0	-	0	0
COc1ccc(NC(=O)Cn2nnc(C(=O)NCCc3ccc(OC)c(OC)c3)c2N)c(OC)c1	0	0	0	0
SMILES	Autophagy HCS	Insulin prom inh	Ins promoter up	Dynein transport
O=C(O)CCC(=O)Nc1ccc(S(=O)(=O)NCCc2ccccc2)cc1	-	-	0	0
O=C(NCCc1ccccc1)C(=O)Nc1ccc([N+](=O)[O-])cc1	0	-	0	0
CC1CC(C)(C)N(C(=O)CN2C(=O)c3ccccc3C2=O)c2ccccc21 (stereo not drawn)	+	0	-	0
CCCCNC(=S)Nc1cccc2cnccc12	0	-	0	0
Cc1cc(C(=O)CCl)c(C)n1CCc1ccc(F)cc1	0	100	0	0
Cc1cccc(OCCCC(=O)Nc2nc3ccccc3[nH]2)c1	+	0	0	0
Cc1csc(NC(=O)CN(C)S(=O)(=O)c2cccc3cccnc23)n1	0	-	3	0
O=C(Nc1ccc([N+](=O)[O-])cc1)Nc1nc(-c2ccc(Cl)s2)cs1	0	77.8	0	0
O=C(CN1C(=O)C2CC=CCC2C1=O)Nc1ccc(S(=O)(=O)Nc2nccs2)cc1 (stereo not drawn)	-	-	0	0
Cc1ccc(-c2nnnn2-c2ccc(C)cc2)cc1	0	-	0	0
O=[N+]([O-])c1ccc(N/N=C/c2ccc(OCc3cccc4ccccc34)cc2)nc1	+	0	-	0
Cc1nn(-c2ccccc2)c(C)c1/C=N/Nc1nc2ccccc2[nH]1	0	84	0	0
COc1ccc(-n2nnnc2-c2cccc(OC)c2)cc1	+	0	0	0
Oc1c(C=Nc2cccc3cccnc23)sc2ccccc12	+	0	0	0
CSc1nc(-c2ccc(Cl)cc2)nn1C(=O)c1ccccc1	0	79.4	0	0
COCCNC(=S)Nc1cc(OC)c(OC)cc1C#N	0	-	0	0
c1ccc(Cn2nnc3c(NCc4ccc5c(c4)OCO5)nc(C4CC4)nc32)cc1	+	-	0	0
Fc1ccc(-n2c(CN3CCCCC3)n[nH]c2=S)cc1	0	0	0	0
